Our source for the Activity, inhibition in vivo and MIC values is ChEMBL document CHEMBL1806480, “New condensed pyrroles of potential biological interest syntheses and structure-activity relationship studies” (2011).

In brackets after ≈: the same amount, converted by molar mass. Activity calls are given as the source filed them. The calls are words filed in the database; no cut-off is given here.

The test system of test [1] is Staphylococcus aureus. The test can be described thus: Antimicrobial activity against Staphylococcus aureus ATCC 29213 at 20 to 30 ug/ml after 24 hrs by disk diffusion method. It is filed as functional, organism-based. Put shortly: (§1)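 Disc diffusion per Bauer et al. Inhibition zones were recorded. DMSO served as the solvent control. Amoxicillin and fluconazole served as reference agents.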

In test [2] the test system is Bacillus subtilis. The test can be described thus: Antimicrobial activity against Bacillus subtilis ATCC 6633 at 20 to 30 ug/ml after 24 hrs by disk diffusion method. It is filed as functional, organism-based. An outline of the steps:
as §1

In another test the test system is Mycolicibacterium phlei. As to the kind of experiment: Antimicrobial activity against Mycobacterium phlei ATCC 10142 at 20 to 30 ug/ml after 24 hrs by disk diffusion method. It is filed as functional, organism-based.
The test system of test [3] is Pseudomonas aeruginosa. As to the kind of experiment: Antimicrobial activity against Pseudomonas aeruginosa ATCC […] at 20 to 30 ug/ml after 24 hrs by disk diffusion method. It is filed as functional, organism-based. An outline of the steps: as §1
Test [4] concerns Escherichia coli. As to the kind of experiment: Antimicrobial activity against Escherichia coli ATCC 25922 at 20 to 30 ug/ml after 24 hrs by disk diffusion method. It is filed as functional, organism-based. Put shortly: as §1
For another test, the system named is Candida albicans. As to the kind of experiment: Antimicrobial activity against Candida albicans ATCC 10231 at 20 to 30 ug/ml after 24 hrs by disk diffusion method. It is filed as functional, organism-based. Put shortly:
as §1

Test [5] deals with Rattus norvegicus. The test can be described thus: Antiinflammatory activity in male Sprague-Dawley rat assessed as inhibition of carrageenan-induced rat paw edema dosed subcutaneously equimolar to 70 mg/kg, sc ibuprofen administered 1 hr before carrageenan challenge measured 1 hr post carrageenan challenge relative to control. It is filed as functional. The settings on record: route subcutaneous. An outline of the steps: (§2)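 Male Sprague-Dawley rats, 150–170 g, 5 per group. Compounds were given subcutaneously in DMSO at doses equimolar to the reference. One hour later, 0.1 mL of 1% carrageenan was injected subplantar into the right hind paw. Right-minus-left paw volume was read by water plethysmometer at 1, 2, 3 and 4 h. %inhibition = (1 − swelling treated/swelling control) × 100. Controls received DMSO s.c. Mean ± SE reported.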

The test system of test [6] is Rattus norvegicus. As to the kind of experiment: Antiinflammatory activity in male Sprague-Dawley rats assessed as inhibition of carrageenan-induced rat paw edema dosed subcutaneously equimolar to 70 mg/kg, sc ibuprofen administered 1 hr before carrageenan challenge measured 3 hrs post carrageenan challenge relative to control. It is filed as functional. The settings on record: route subcutaneous. Put shortly:
as §2

Test [7] relates to Rattus norvegicus. The test can be described thus: Antiinflammatory activity in male Sprague-Dawley rats assessed as inhibition of carrageenan-induced rat paw edema dosed subcutaneously equimolar to 70 mg/kg, sc ibuprofen administered 1 hr before carrageenan challenge measured 4 hrs post carrageenan challenge relative to control. It is filed as functional. The settings on record: route subcutaneous. An outline of the steps: as §2

For test [8], the system named is Rattus norvegicus. As to the kind of experiment: Antiinflammatory activity in male Sprague-Dawley rats assessed as inhibition of carrageenan-induced rat paw edema dosed subcutaneously equimolar to 70 mg/kg, sc ibuprofen administered 1 hr before carrageenan challenge measured 2 hrs post carrageenan challenge relative to control. It is filed as functional. The settings on record: route subcutaneous. Put shortly: as §2

The test system of test [9] is Bacillus subtilis. As to the kind of experiment: Antimicrobial activity against Bacillus subtilis ATCC 6633 after 24 hrs by microdilution technique. It is filed as functional. The following applies: for MIC: ATCC 6633, 24 h. An outline of the steps:
(§3)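 MIC by microdilution per NCCLS 1997 guidelines. Bacteria were subcultured overnight on Mueller-Hinton agar at 37 °C and passaged at least twice. Compounds were serially two-fold diluted in DMSO from 1024 to 16, mixed with nutrient agar, and inoculated. Incubation was 37 °C in a humid chamber for 24 h. MIC = lowest concentration completely inhibiting macroscopic growth. DMSO, organism-only and medium-only wells served as controls.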

Test [10] concerns Staphylococcus aureus. The test can be described thus: Antimicrobial activity against Staphylococcus aureus ATCC 29213 after 24 hrs by microdilution technique. It is filed as functional. The settings on record: ATCC 29213, 24 h. An outline of the steps:
as §3

In test [11] the test system is Pseudomonas aeruginosa. The test can be described thus: Antimicrobial activity against Pseudomonas aeruginosa ATCC […] after 24 hrs by microdilution technique. It is filed as functional. An outline of the steps: as §3
In test [12] the test system is Escherichia coli. The test can be described thus: Antimicrobial activity against Escherichia coli ATCC 25922 after 24 hrs by microdilution technique. The following applies: ATCC 25922, 24 h. It is filed as functional. Put shortly: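 MIC by two-fold serial microdilution on Mueller-Hinton agar per NCCLS 1997. Compounds were dissolved in DMSO at 1024, 512, 256, 128, 64, 32 and 16 […] and mixed with sterile nutrient agar, then inoculated with bacteria subcultured overnight at 37 °C on MHA (passaged at least twice). Incubation was 37 °C in a humid chamber and endpoints were read at 24 h. MIC is the lowest concentration completely inhibiting macroscopic growth. DMSO, organism-only and medium-only wells served as controls.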

For the compound `CCO/C=N/c1c(C#N)c(-c2ccccc2)c(-c2ccccc2)n1-c1c(C)c(=O)n(-c2ccccc2)n1C`, the outcome with Staphylococcus aureus [1], in the test on Bacillus subtilis [2], with Mycolicibacterium phlei, in the test with Pseudomonas aeruginosa [3], in the test with Escherichia coli [4] and with Candida albicans was inactive.
On to `Cc1nc2c(c(-c3ccccc3)c(-c3ccccc3)n2-c2c(C)c(=O)n(-c3ccccc3)n2C)c(=O)[nH]1`, for which the inhibition in vivo in the test on Rattus norvegicus [5] was 2.16%; in the test on Rattus norvegicus [6] it was 13.2%; in the test with Rattus norvegicus [7] it was 27.6%; in the test with Rattus norvegicus [8] it was 5.37%. Besides, in the test on Bacillus subtilis [9], the result was Active.
Regarding `Cc1ccccc1Nc1ncnc2c1c(-c1ccccc1)c(-c1ccccc1)n2-c1c(C)c(=O)n(-c2ccccc2)n1C`, the inhibition in vivo with Rattus norvegicus [5] came out at 1.95%; in the test on Rattus norvegicus [6], 13.3%; in the test with Rattus norvegicus [7], 28%; with Rattus norvegicus [8], 5.17%.
As for `CC(=O)Nc1c(C#N)c(-c2ccccc2)c(-c2ccccc2)n1-c1c(C)c(=O)n(-c2ccccc2)n1C`, the inhibition in vivo amounted to 1.73% in the test with Rattus norvegicus [5], 66.5% in the test with Rattus norvegicus [6], 46.4% with Rattus norvegicus [7] and 3.07% in the test on Rattus norvegicus [8]. The MIC against Staphylococcus aureus [10] and with Bacillus subtilis [9] was 256 µg/mL (≈ 525 µM) each time.
As to `CC(C)Cc1ccc(C(C)C(=O)O)cc1` (stereo not drawn) [IBUPROFEN], the inhibition in vivo in the test with Rattus norvegicus [5] was determined as 6.08%; in the test on Rattus norvegicus [6], 60.7%; in the test with Rattus norvegicus [7], 69.5%. Further, the inhibition in vivo at 70 mg/kg with Rattus norvegicus [8] (dose equimolar to 70 mg/kg ibuprofen) was determined as 45%.
Regarding `Cc1c(-n2c(-c3ccccc3)c(-c3ccccc3)c3c(NN)ncnc32)n(C)n(-c2ccccc2)c1=O`, the inhibition in vivo is 43.7% in the test with Rattus norvegicus [5], 65.1% in the test on Rattus norvegicus [6], 54% in the test on Rattus norvegicus [7] and 46.1% with Rattus norvegicus [8].
On to `Cc1c(-n2c(-c3ccccc3)c(-c3ccccc3)c3c(=N)[nH]cnc32)n(C)n(-c2ccccc2)c1=O`, for which the inhibition in vivo is 0.89% in the test on Rattus norvegicus [5], 11.4% with Rattus norvegicus [6], 27.5% in the test with Rattus norvegicus [7] and 2.35% in the test on Rattus norvegicus [8]. The compound also displayed an MIC in the test on Bacillus subtilis [9] of 512 µg/mL (≈ 1080 µM).
Regarding `Cc1c(-n2c(N)c(C(N)=O)c(-c3ccccc3)c2-c2ccccc2)n(C)n(-c2ccccc2)c1=O`, the inhibition in vivo in the test with Rattus norvegicus [5] came to 19.1%; in the test with Rattus norvegicus [6], 47.8%; in the test with Rattus norvegicus [7], 62.5%; in the test with Rattus norvegicus [8] it was 26.1%. For the same compound, the result with Staphylococcus aureus [1], with Bacillus subtilis [2], in the test with Mycolicibacterium phlei, in the test with Pseudomonas aeruginosa [3], with Escherichia coli [4] and in the test with Candida albicans was inactive.
In the case of `Cc1c(-n2c(-c3ccccc3)c(-c3ccccc3)c3c(Cl)ncnc32)n(C)n(-c2ccccc2)c1=O`, the result in the test with Staphylococcus aureus [1], with Bacillus subtilis [2], in the test with Mycolicibacterium phlei, in the test with Pseudomonas aeruginosa [3], in the test on Escherichia coli [4] and in the test on Candida albicans was inactive.
With `Cc1c(-n2c(-c3ccccc3)c(-c3ccccc3)c3c(Nc4ccccc4)ncnc32)n(C)n(-c2ccccc2)c1=O`, the inhibition in vivo stood at 1.99% in the test with Rattus norvegicus [5], 13% in the test on Rattus norvegicus [6], 27.9% in the test on Rattus norvegicus [7] and 5.11% in the test with Rattus norvegicus [8].
As to `Cc1c(-n2c(-c3ccccc3)c(-c3ccccc3)c3c2ncn2nnnc32)n(C)n(-c2ccccc2)c1=O`, the outcome in the test with Staphylococcus aureus [1], in the test on Bacillus subtilis [2], in the test with Mycolicibacterium phlei, in the test on Pseudomonas aeruginosa [3], in the test on Escherichia coli [4] and in the test with Candida albicans was inactive.
With `Cc1c(-n2c(-c3ccccc3)c(-c3ccccc3)c3c(=S)[nH]cnc32)n(C)n(-c2ccccc2)c1=O`, the inhibition in vivo in the test on Rattus norvegicus [5] stood at 0%; with Rattus norvegicus [6], 73.3%; in the test on Rattus norvegicus [7], 64.3%; with Rattus norvegicus [8] it was 0%. The result in the test on Staphylococcus aureus [1], with Bacillus subtilis [2], in the test on Mycolicibacterium phlei, with Pseudomonas aeruginosa [3], in the test on Escherichia coli [4] and in the test with Candida albicans was inactive.
As to `CC1(C)S[C@@H]2[C@H](NC(=O)[C@H](N)c3ccc(O)cc3)C(=O)N2[C@H]1C(=O)O` [AMOXICILLIN], the MIC worked out at 64 µg/mL (≈ 175 µM) against Pseudomonas aeruginosa [11], 1 µg/mL (≈ 2.74 µM) in the test with Staphylococcus aureus [10], 64 µg/mL (≈ 175 µM) against Bacillus subtilis [9] and 256 µg/mL (≈ 701 µM) against Escherichia coli [12].
With `Cc1c(-n2c(-c3ccccc3)c(-c3ccccc3)c3c(N/N=C/c4ccccc4)ncnc32)n(C)n(-c2ccccc2)c1=O`, the inhibition in vivo turned out to be 47.8% in the test with Rattus norvegicus [5], 90.8% in the test with Rattus norvegicus [6], 48.4% in the test on Rattus norvegicus [7] and 59.6% in the test on Rattus norvegicus [8].
Turning to `Cc1c(-n2c(N)c(C#N)c(-c3ccccc3)c2-c2ccccc2)n(C)n(-c2ccccc2)c1=O`, the inhibition in vivo in the test on Rattus norvegicus [5] came to 9.5%; with Rattus norvegicus [6] it was 62.6%; in the test with Rattus norvegicus [7], 64.7%; in the test on Rattus norvegicus [8], 36.5%. Also, the minimum inhibitory concentration (MIC) in the test on Bacillus subtilis [9] is 512 µg/mL (≈ 1150 µM).
For the compound `Cc1c(-n2c(-c3ccccc3)c(-c3ccccc3)c3c2ncn2ncnc32)n(C)n(-c2ccccc2)c1=O`, the inhibition in vivo worked out at 1.73% in the test with Rattus norvegicus [5], 9.9% in the test with Rattus norvegicus [6], 28.7% with Rattus norvegicus [7] and 4.92% in the test on Rattus norvegicus [8].
For the compound `Cc1c(-n2c(-c3ccccc3)c(-c3ccccc3)c3c(=O)[nH]cnc32)n(C)n(-c2ccccc2)c1=O`, the inhibition in vivo worked out at 63% with Rattus norvegicus [5], 60% in the test on Rattus norvegicus [6], 27.1% in the test on Rattus norvegicus [7] and 60.6% in the test with Rattus norvegicus [8]. Moreover, the result in the test on Staphylococcus aureus [1], in the test with Bacillus subtilis [2], in the test on Mycolicibacterium phlei, in the test with Pseudomonas aeruginosa [3], in the test on Escherichia coli [4] and in the test with Candida albicans was inactive. In addition, the MIC in the test with Bacillus subtilis [9] is 256 µg/mL (≈ 541 µM).
